Data reported in ChEMBL document CHEMBL1150393, “Evaluation of radiolabeled (hetero)aromatic analogues of N-(2-diethylaminoethyl)-4-iodobenzamide for imaging and targeted radionuclide therapy of melanoma” (J Med Chem, 2008).

What was measured:
Details in all cases: in vivo
Brain = assay: Biodistribution in brain of C57BL/6 mouse bearing mouse B16-F0 cells at 0.74 to 0.92 MBq, iv after 6 hrs; format: ADME, organism-based
In short: (§1)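 Male C57BL6 mice with s.c. left-flank B16-F0 melanoma (5 × 10⁵ cells in PBS). Two mice per time point frozen in liquid nitrogen after CO₂ sacrifice. Eight 40 µm whole-body cryosections per mouse read by multiwire proportional counter. cpm/mm² converted to kBq/g and expressed as %ID/g.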

Pancreas [1] = assay: Biodistribution in pancreas of C57BL/6 mouse bearing mouse B16-F0 cells at 0.74 to 0.92 MBq, iv after 3 hrs; format: ADME, organism-based; in short: as §1
Spleen [2] = assay: Biodistribution in spleen of C57BL/6 mouse bearing mouse B16-F0 cells at 0.74 to 0.92 MBq, iv after 24 hrs; format: ADME, organism-based
In short: (§2)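 [¹²⁵I]-labelled compound given iv by tail vein (0.1 µmol per mouse) to male C57BL6 mice bearing s.c. B16-F0 flank tumours (5 × 10⁵ cells in PBS). Two mice per time point were killed by CO₂, frozen in liquid nitrogen and cut into 40 µm cryosections, eight slices per mouse. Slice radioactivity was read on a multiwire proportional counter, converted to kBq/g and reported as %ID/g.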

Thyroid gland [3] = assay: Biodistribution in thyroid of C57BL/6 mouse bearing mouse B16-F0 cells at 0.74 to 0.92 MBq, iv after 3 hrs; format: ADME, organism-based; in short: as §2
[4] = Biodistribution in intestinal content of C57BL/6 mouse bearing mouse B16-F0 cells at 0.74 to 0.92 MBq, iv after 3 hrs; format: ADME, organism-based; in short: as §1
Blood [5] = assay: Biodistribution in blood of C57BL/6 mouse bearing mouse B16-F0 cells at 0.74 to 0.92 MBq, iv after 24 hrs; format: ADME, organism-based; in short: as §1
Muscle tissue = assay: Biodistribution in muscle of C57BL/6 mouse bearing mouse B16-F0 cells at 0.74 to 0.92 MBq, iv after 6 hrs; format: ADME, organism-based; in short: as §1
Thyroid gland [6] = assay: Biodistribution in thyroid of C57BL/6 mouse bearing mouse B16-F0 cells at 0.74 to 0.92 MBq, iv after 72 hrs; format: ADME, organism-based; in short: as §2
Thyroid gland [7] = assay: Biodistribution in thyroid of C57BL/6 mouse bearing mouse B16-F0 cells at 0.74 to 0.92 MBq, iv after 6 hrs; format: ADME, organism-based; in short: as §2
[8] = Ratio of drug level in tumor to brain of C57BL/6 mouse bearing mouse B16-F0 cells at 0.74 to 0.92 MBq, iv after 6 hrs; format: ADME, organism-based
In short: (§3)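 Tumour and organ radioactive concentrations came from whole-body cryosection counting (40 µm slices, eight per mouse, two mice per time) after tail-vein injection of the [¹²⁵I]-labelled compound (0.1 µmol) into male C57BL6 mice bearing s.c. B16-F0 melanoma. Each value is the ratio of the tumour concentration to the organ concentration.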

Blood [9] = assay: Biodistribution in blood of C57BL/6 mouse bearing mouse B16-F0 cells at 0.74 to 0.92 MBq, iv after 3 hrs; format: ADME, organism-based; in short: as §1
Kidney [10] = assay: Biodistribution in kidney of C57BL/6 mouse bearing mouse B16-F0 cells at 0.74 to 0.92 MBq, iv after 1 hr; format: ADME, organism-based; in short: as §1
[11] = Biodistribution in Stomach content of C57BL/6 mouse bearing mouse B16-F0 cells at 0.74 to 0.92 MBq, iv after 24 hrs; format: ADME, organism-based; in short: as §1
[12] = Biodistribution in uvea of C57BL/6 mouse bearing mouse B16-F0 cells at 0.74 to 0.92 MBq, iv after 72 hrs; format: ADME, organism-based, Uveal tract; in short: as §2
[13] = Biodistribution in intestinal content of C57BL/6 mouse bearing mouse B16-F0 cells at 0.74 to 0.92 MBq, iv after 24 hrs; format: ADME, organism-based; in short: as §1
[14] = Ratio of drug level in tumor to lung of C57BL/6 mouse bearing mouse B16-F0 cells at 0.74 to 0.92 MBq, iv after 6 hrs; format: ADME, organism-based; in short: as §3
[15] = Biodistribution in uvea of C57BL/6 mouse bearing mouse B16-F0 cells at 0.74 to 0.92 MBq, iv after 1 hr; format: ADME, organism-based, Uveal tract; in short: as §2
Spleen [16] = assay: Biodistribution in spleen of C57BL/6 mouse bearing mouse B16-F0 cells at 0.74 to 0.92 MBq, iv after 6 hrs; format: ADME, organism-based; in short: as §2
[17] = Ratio of drug level in tumor to liver of C57BL/6 mouse bearing mouse B16-F0 cells at 0.74 to 0.92 MBq, iv after 6 hrs; format: ADME, organism-based; in short: as §3
Blood [18] = assay: Biodistribution in blood of C57BL/6 mouse bearing mouse B16-F0 cells at 0.74 to 0.92 MBq, iv after 1 hr; format: ADME, organism-based; in short: as §1
[19] = Biodistribution in uvea of C57BL/6 mouse bearing mouse B16-F0 cells at 0.74 to 0.92 MBq, iv after 3 hrs; format: ADME, organism-based, Uveal tract; in short: as §2
[20] = Ratio of drug level in tumor to lung of C57BL/6 mouse bearing mouse B16-F0 cells at 0.74 to 0.92 MBq, iv after 24 hrs; format: ADME, organism-based; in short: as §3
Lung [21] = assay: Biodistribution in lung of C57BL/6 mouse bearing mouse B16-F0 cells at 0.74 to 0.92 MBq, iv after 3 hrs; format: ADME, organism-based; in short: as §1
Pancreas [22] = assay: Biodistribution in pancreas of C57BL/6 mouse bearing mouse B16-F0 cells at 0.74 to 0.92 MBq, iv after 6 hrs; format: ADME, organism-based; in short: as §1
[23] = Biodistribution in tumor of C57BL/6 mouse bearing mouse B16-F0 cells at 0.74 to 0.92 MBq, iv after 1 hr; format: ADME, organism-based, Neoplasm; in short: as §2
Lung [24] = assay: Biodistribution in lung of C57BL/6 mouse bearing mouse B16-F0 cells at 0.74 to 0.92 MBq, iv after 24 hrs; format: ADME, organism-based; in short: as §1
Lung [25] = assay: Biodistribution in lung of C57BL/6 mouse bearing mouse B16-F0 cells at 0.74 to 0.92 MBq, iv after 6 hrs; format: ADME, organism-based; in short: as §1
[26] = Biodistribution in intestinal content of C57BL/6 mouse bearing mouse B16-F0 cells at 0.74 to 0.92 MBq, iv after 6 hrs; format: ADME, organism-based; in short: as §1
Kidney [27] = assay: Biodistribution in kidney of C57BL/6 mouse bearing mouse B16-F0 cells at 0.74 to 0.92 MBq, iv after 24 hrs; format: ADME, organism-based; in short: as §1
Liver = assay: Biodistribution in liver of C57BL/6 mouse bearing mouse B16-F0 cells at 0.74 to 0.92 MBq, iv after 72 hrs; format: ADME, organism-based; in short: as §1
[28] = Biodistribution in Stomach content of C57BL/6 mouse bearing mouse B16-F0 cells at 0.74 to 0.92 MBq, iv after 72 hrs; format: ADME, organism-based; in short: as §1
Spleen [29] = assay: Biodistribution in spleen of C57BL/6 mouse bearing mouse B16-F0 cells at 0.74 to 0.92 MBq, iv after 72 hrs; format: ADME, organism-based; in short: as §2
[30] = Ratio of drug level in tumor to brain of C57BL/6 mouse bearing mouse B16-F0 cells at 0.74 to 0.92 MBq, iv after 3 hrs; format: ADME, organism-based; in short: as §3

Row | Drug uptake (Brain) [% ID/g] | Drug uptake (Pancreas [1]) [% ID/g] | Drug uptake (Spleen [2]) [% ID/g] | Drug uptake [4] [% ID/g] | Drug uptake (Blood [5]) [% ID/g] | Drug uptake (Muscle tissue) [% ID/g] | Ratio [8] | Drug uptake (Blood [9]) [% ID/g] | Drug uptake (Kidney [10]) [% ID/g] | Drug uptake [11] [% ID/g] | Drug uptake [12] [% ID/g] | Drug uptake [13] [% ID/g] | Ratio [14] | Drug uptake [15] [% ID/g] | Drug uptake (Spleen [16]) [% ID/g] | Ratio [17] | Drug uptake (Blood [18]) [% ID/g] | Drug uptake [19] [% ID/g] | Ratio [20] | Drug uptake (Lung [21]) [% ID/g] | SMILES | also measured
1 | 0.08 | 0.96 | 0.15 | 90.12 | 0.22 | 0.01 | 72.6 | 0.23 | 2.8 | 0.13 | 6.79 | 1.62 | 38.73 | 5.12 | 0.26 | 18.16 | 0.42 | 5.66 | 68.5 | 0.88 | CCN(CC)CCNC(=O)c1c[nH]c2ccc([125I])cc2c1=O.Cl.Cl | Drug uptake (Thyroid gland [3]): 4.33 % ID/g; Drug uptake (Thyroid gland [6]): 9.83 % ID/g; Drug uptake (Thyroid gland [7]): 8.55 % ID/g; Drug uptake (Pancreas [22]): 1.08 % ID/g; Drug uptake [23]: 4.7 % ID/g; Drug uptake (Lung [24]): 0.04 % ID/g; Drug uptake (Lung [25]): 0.15 % ID/g; Drug uptake [26]: 61.06 % ID/g; Drug uptake (Kidney [27]): 0.03 % ID/g
2 | 0.74 | 2.48 | 1.22 | 112.56 | 0.1 | 0.31 | 5.38 | 0.79 | 4.19 | 2.1 | 5.86 | 3.31 | 5.79 | 11.7 | 1.68 | 2.71 | 1.6 | 12.78 | 22.05 | 3.46 | CCN(CC)CCNC(=O)c1cc2cc([125I])ccc2[nH]1.Cl | Drug uptake (Liver): 0.61 % ID/g; Drug uptake [28]: 0.04 % ID/g; Drug uptake (Spleen [29]): 10.87 % ID/g; Drug uptake (Pancreas [22]): 1.46 % ID/g; Drug uptake [23]: 8.3 % ID/g; Ratio [30]: 3.91; Drug uptake (Lung [24]): 0.37 % ID/g; Drug uptake (Lung [25]): 1.7 % ID/g; Drug uptake [26]: 79.85 % ID/g; Drug uptake (Kidney [27]): 0.83 % ID/g
